{"source": "ChEMBL document CHEMBL1125468", "about": "“Extraordinarily potent antimalarial compounds: new, structurally simple, easily synthesized, tricyclic 1,2,4-trioxanes” (J Med Chem, 1992)", "key": {"[1]": {"system": "Plasmodium falciparum", "assay": "Parasite viability index for Plasmodium falciparum Indochina W2 by [3H]hypoxanthine uptake", "format": "functional, organism-based"}, "[2]": {"system": "Plasmodium falciparum", "assay": "Inhibition of Plasmodium falciparum D6 (Sierra Leone) by [3H]hypoxanthine uptake", "format": "functional, organism-based"}, "[3]": {"assay": "Potency to inhibit African Sierra Leone(D-6) clone relative to artemisinin.", "format": "functional", "in_short": "(§1)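 Ratio of artemisinin IC50 to test-compound IC50, both measured in the same [3H]hypoxanthine microdilution assay against the named clone. Parasites were at 0.5% parasitemia and 1% hematocrit, exposed for 24 h at 37 °C under low oxygen, then labelled for 18–20 h. IC50s came from a four-parameter logistic fit of duplicate wells.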"}, "[4]": {"assay": "Potency to inhibit Indochina(W-2) clone relative to artemisinin.", "format": "functional", "in_short": "as §1"}}, "data": [{"smiles": "CO[C@H]1O[C@]2(C)CC[C@H]3CCC[C@@H](CCOS(=O)(=O)c4cccc5c(N(C)C)cccc45)[C@]31OO2", "values": [{"measurement": "IC50", "setting": "[1]", "value": 1.2, "unit": "ng/mL"}, {"measurement": "IC50", "setting": "[2]", "value": 16.3, "unit": "ng/mL"}, {"measurement": "Relative potency", "setting": "[3]", "value": 0.2}, {"measurement": "Relative potency", "setting": "[4]", "value": 1.2}]}, {"smiles": "C=CCOCC[C@@H]1CCC[C@@H]2CC[C@]3(C)OO[C@]21[C@@H](OC)O3", "values": [{"measurement": "IC50", "setting": "[1]", "value": 0.6, "unit": "ng/mL"}, {"measurement": "IC50", "setting": "[2]", "value": 5.5, "unit": "ng/mL"}, {"measurement": "Relative potency", "setting": "[3]", "value": 0.7}, {"measurement": "Relative potency", "setting": "[4]", "value": 2.3}]}, {"smiles": "CO[C@H]1O[C@]2(C)CC[C@H]3CCC[C@@H](CCOCc4c(C)noc4C)[C@]31OO2", "values": [{"measurement": "IC50", "setting": "[1]", "value": 0.5, "unit": "ng/mL"}, {"measurement": "IC50", "setting": "[2]", "value": 7.6, "unit": "ng/mL"}, {"measurement": "Relative potency", "setting": "[3]", "value": 0.5}, {"measurement": "Relative potency", "setting": "[4]", "value": 2.8}]}, {"smiles": "COC(=O)c1ccccc1S(=O)(=O)OCC[C@@H]1CCC[C@@H]2CC[C@]3(C)OO[C@]21[C@@H](OC)O3", "values": [{"measurement": "IC50", "setting": "[1]", "value": 13.2, "unit": "ng/mL"}, {"measurement": "IC50", "setting": "[2]", "value": 11.3, "unit": "ng/mL"}, {"measurement": "Relative potency", "setting": "[3]", "value": 0.3}, {"measurement": "Relative potency", "setting": "[4]", "value": 0.1}]}, {"smiles": "CO[C@H]1O[C@]2(C)CC[C@H]3CCC[C@@H](CCOCc4ccccc4)[C@]31OO2", "values": [{"measurement": "IC50", "setting": "[1]", "value": 0.4, "unit": "ng/mL"}, {"measurement": "IC50", "setting": "[2]", "value": 5.4, "unit": "ng/mL"}, {"measurement": "Relative potency", "setting": "[3]", "value": 0.7}, {"measurement": "Relative potency", "setting": "[4]", "value": 3.5}]}, {"smiles": "CO[C@H]1O[C@]2(C)CC[C@H]3CCC[C@@H](CCOC(=O)N(C)C)[C@]31OO2", "values": [{"measurement": "IC50", "setting": "[1]", "value": 0.8, "unit": "ng/mL"}, {"measurement": "IC50", "setting": "[2]", "value": 2.9, "unit": "ng/mL"}, {"measurement": "Relative potency", "setting": "[3]", "value": 1.3}, {"measurement": "Relative potency", "setting": "[4]", "value": 1.8}]}, {"smiles": "CCOP(=O)(OCC)OCC[C@@H]1CCC[C@@H]2CC[C@]3(C)OO[C@]21[C@@H](OC)O3", "values": [{"measurement": "IC50", "setting": "[1]", "value": "< 0.9", "unit": "ng/mL"}, {"measurement": "IC50", "setting": "[2]", "value": 1.1, "unit": "ng/mL"}, {"measurement": "Relative potency", "setting": "[3]", "value": 3.5}, {"measurement": "Relative potency", "setting": "[4]", "value": "> 1.6"}]}, {"smiles": "C[C@@H]1CC[C@H]2[C@@H](C)C(=O)O[C@@H]3O[C@@]4(C)CC[C@@H]1[C@]32OO4", "note": "[ARTEMISININ]", "values": [{"measurement": "IC50", "setting": "[1]", "value": 1.4, "unit": "ng/mL"}, {"measurement": "IC50", "setting": "[2]", "value": 3.9, "unit": "ng/mL"}, {"measurement": "Relative potency", "setting": "[3]", "value": 1}, {"measurement": "Relative potency", "setting": "[4]", "value": 1}]}, {"smiles": "CO[C@H]1O[C@]2(C)CC[C@H]3CCC[C@@H](CCOC(=O)N(c4ccccc4)c4ccccc4)[C@]31OO2", "values": [{"measurement": "IC50", "setting": "[1]", "value": "< 0.2", "unit": "ng/mL"}, {"measurement": "IC50", "setting": "[2]", "value": 0.9, "unit": "ng/mL"}, {"measurement": "Relative potency", "setting": "[3]", "value": 4.3}, {"measurement": "Relative potency", "setting": "[4]", "value": "> 7"}]}, {"smiles": "CCN(CC)C(=O)OCC[C@@H]1CCC[C@@H]2CC[C@]3(C)OO[C@]21[C@@H](OC)O3", "values": [{"measurement": "IC50", "setting": "[1]", "value": "< 0.4", "unit": "ng/mL"}, {"measurement": "IC50", "setting": "[2]", "value": 1.7, "unit": "ng/mL"}, {"measurement": "Relative potency", "setting": "[3]", "value": 2.3}, {"measurement": "Relative potency", "setting": "[4]", "value": "> 3.5"}]}, {"smiles": "CO[C@H]1O[C@]2(C)CC[C@H]3CCC[C@@H](CCOC(=O)c4ccccc4)[C@]31OO2", "values": [{"measurement": "IC50", "setting": "[1]", "value": 8.2, "unit": "ng/mL"}, {"measurement": "IC50", "setting": "[2]", "value": 29.5, "unit": "ng/mL"}, {"measurement": "Relative potency", "setting": "[3]", "value": 0.1}, {"measurement": "Relative potency", "setting": "[4]", "value": 0.2}]}, {"smiles": "CO[C@H]1O[C@]2(C)CC[C@H]3CCC[C@@H](CCOC(=O)CNC(=O)OC(C)(C)C)[C@]31OO2", "values": [{"measurement": "IC50", "setting": "[1]", "value": 2.5, "unit": "ng/mL"}, {"measurement": "IC50", "setting": "[2]", "value": 3.5, "unit": "ng/mL"}, {"measurement": "Relative potency", "setting": "[3]", "value": 1.1}, {"measurement": "Relative potency", "setting": "[4]", "value": 0.6}]}, {"smiles": "CO[C@H]1O[C@]2(C)CC[C@H]3CCC[C@@H](CCOC(=O)c4ccc(C(=O)OCCN(C)C)cc4)[C@]31OO2", "values": [{"measurement": "IC50", "setting": "[1]", "value": 3.3, "unit": "ng/mL"}, {"measurement": "IC50", "setting": "[2]", "value": 12.6, "unit": "ng/mL"}, {"measurement": "Relative potency", "setting": "[3]", "value": 0.3}, {"measurement": "Relative potency", "setting": "[4]", "value": 0.4}]}, {"smiles": "COC(=O)c1ccc(C(=O)OCC[C@@H]2CCC[C@@H]3CC[C@]4(C)OO[C@]32[C@@H](OC)O4)cc1", "values": [{"measurement": "IC50", "setting": "[1]", "value": "< 1.2", "unit": "ng/mL"}, {"measurement": "IC50", "setting": "[2]", "value": "> 1.2", "unit": "ng/mL"}, {"measurement": "Relative potency", "setting": "[3]", "value": "> 3.3"}, {"measurement": "Relative potency", "setting": "[4]", "value": "> 1.2"}]}, {"smiles": "CO[C@H]1O[C@]2(C)CC[C@H]3CCC[C@@H](CCOS(=O)(=O)c4ccc(C)cc4)[C@]31OO2", "values": [{"measurement": "IC50", "setting": "[1]", "value": 1.9, "unit": "ng/mL"}, {"measurement": "IC50", "setting": "[2]", "value": 5.6, "unit": "ng/mL"}, {"measurement": "Relative potency", "setting": "[3]", "value": 0.7}, {"measurement": "Relative potency", "setting": "[4]", "value": 0.7}]}, {"smiles": "COCC[C@@H]1CCC[C@@H]2CC[C@]3(C)OO[C@]21[C@@H](OC)O3", "values": [{"measurement": "IC50", "setting": "[1]", "value": 3.7, "unit": "ng/mL"}, {"measurement": "IC50", "setting": "[2]", "value": 10.7, "unit": "ng/mL"}, {"measurement": "Relative potency", "setting": "[3]", "value": 0.4}, {"measurement": "Relative potency", "setting": "[4]", "value": 0.4}]}, {"smiles": "CCN(CC)C(=O)c1ccc(C(=O)OCC[C@@H]2CCC[C@@H]3CC[C@]4(C)OO[C@]32[C@@H](OC)O4)cc1", "values": [{"measurement": "IC50", "setting": "[1]", "value": "< 1.4", "unit": "ng/mL"}, {"measurement": "IC50", "setting": "[2]", "value": "< 1.4", "unit": "ng/mL"}, {"measurement": "Relative potency", "setting": "[3]", "value": "> 2.8"}, {"measurement": "Relative potency", "setting": "[4]", "value": "> 1"}]}, {"smiles": "CO[C@H]1O[C@]2(C)CC[C@H]3CCC[C@@H](CCOC(=O)c4ccc(C(=O)O)cc4)[C@]31OO2", "values": [{"measurement": "IC50", "setting": "[1]", "value": 15.7, "unit": "ng/mL"}, {"measurement": "IC50", "setting": "[2]", "value": 63.3, "unit": "ng/mL"}, {"measurement": "Relative potency", "setting": "[3]", "value": 0.1}, {"measurement": "Relative potency", "setting": "[4]", "value": 0.1}]}]}
